Assay results from ChEMBL document CHEMBL3865810, “4-Aminoquinoline derivatives: Synthesis, in vitro and in vivo antiplasmodial activity against chloroquine-resistant parasites” (Eur J Med Chem, 2016).
Converted amounts (≈) assume the structure as drawn. The source made the active and inactive calls. The calls are words filed in the database; no cut-off is given here.

Columns and labels:
[1] = Cytotoxicity against human HuH7 cells after 72 hrs by MTT assay; assay type: toxicity, cell-based, Huh-7
How it was run: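 Huh-7 human hepatocellular carcinoma cells, 4 × 10^3 per well in DMEM with 10% FBS and 1% penicillin-streptomycin-glutamine. Exposed to eight 2-fold dilutions spanning 100 to 0.78 µg/mL for 72 h. MTT added for 2-4 h, then detergent solubilization for 2 h in the dark at room temperature; absorbance read at 570 nm. CC50 is the mean of at least two experiments run in duplicate.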

Plasmodium falciparum = experiment: Antiplasmodial activity against erythrocytic stage of chloroquine/pyrimethamine/cycloguanil resistant-Plasmodium falciparum FCR3 after 48 hrs by [3H]-hypoxanthine incorporation assay; assay type: functional; conditions: FCR-3/Gambia
How it was run: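 FCR3 P. falciparum, resistant to CQ (100 ng/mL) and pyrimethamine (15 nM), was synchronized to rings and grown at 1% parasitemia and 2% haematocrit in group O erythrocytes. Medium was RPMI 1640 with Albumax II, at 37 °C under 2% O2/5.5% CO2. Cells were exposed for 48 h to serial dilutions from 0.05 to 2x10^-6 mg/ml. Read-out was [3H]-hypoxanthine incorporation, in triplicate, two independent assays. IC50 came from dose-response curves.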

[2] = Toxicity in ip dosed BALB/c mouse assessed as mortality measured up to7 days; assay type: organism-based; conditions: in vivo
How it was run: (§1)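 For the LD50 test, BALB/c mice were given single ip doses of 50, 100, 200, 500, 600, 800 or 1000 mg/kg BW and observed for mortality over 7 days.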

Mus musculus [3] = experiment: Toxicity in BALB/c mouse assessed as mortality at 500 mg/kg, ip measured up to 7 days; assay type: organism-based; conditions: in vivo, 168 h; how it was run: as §1
Plasmodium berghei [4] = experiment: Antiplasmodial activity against erythrocytic stage of chloroquine-resistant Plasmodium berghei ANKA infected in ip dosed BALB/c mouse assessed as reduction in parasitemia administered 3 hrs post infection for 4 days by Giemsa staining based microscopic assay; assay type: functional
How it was run: (§2)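 Peters' four-day suppressive test. Male naïve BALB/c mice, 25 ± 5 g, 4-5 weeks old, 5 per group, were infected ip on day 0 with 2x10^7 P. berghei ANKA parasitized erythrocytes. Dosing was ip from 2 mg/ml stocks in 10% DMSO, first given 1-3 h post-infection and repeated on days 1-3. Saline went to controls. On day 4, parasitemia was counted on Giemsa tail smears and activity = 100 − (treated/control mean parasitemia)×100.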

Plasmodium berghei [5] = experiment: Antiplasmodial activity against erythrocytic stage of chloroquine-resistant Plasmodium berghei ANKA infected in ip dosed BALB/c mouse assessed as increase in mouse survival time administered once daily 3 hrs post infection for 4 consecutive days by Giemsa staining based microscopic assay; assay type: functional, organism-based
How it was run: (§3)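 BALB/c mice, 5 per group, were infected ip with 2x10^7 P. berghei ANKA parasitized erythrocytes. They were dosed ip at 0.1, 1, 5 or 10 mg/kg/day from 2 mg/ml stocks in 10% DMSO, starting 1-3 h post-infection, once daily on days 0-3. Saline went to controls. Groups were compared by Kaplan-Meier with a log-rank (Mantel-Cox) test.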

Plasmodium berghei [6] = experiment: Antiplasmodial activity against erythrocytic stage of chloroquine-resistant Plasmodium berghei ANKA infected in BALB/c mouse assessed as inhibition of parasitemia at 1 mg/kg/day, ip administered 3 hrs post infection for 4 days by Giemsa staining based microscopic assay relative to control; assay type: functional; how it was run: as §2
Plasmodium berghei [7] = experiment: Antiplasmodial activity against erythrocytic stage of chloroquine-resistant Plasmodium berghei ANKA infected in BALB/c mouse assessed as inhibition of parasitemia at 5 mg/kg/day, ip administered 3 hrs post infection for 4 days by Giemsa staining based microscopic assay relative to control; assay type: functional; how it was run: as §2
Plasmodium berghei [8] = experiment: Antiplasmodial activity against erythrocytic stage of chloroquine-resistant Plasmodium berghei ANKA infected in BALB/c mouse assessed as inhibition of parasitemia at 10 mg/kg/day, ip administered 3 hrs post infection for 4 days by Giemsa staining based microscopic assay relative to control; assay type: functional; how it was run: as §2
Mus musculus [9] = experiment: Toxicity in BALB/c mouse assessed as mortality at 1000 mg/kg, ip measured up to 7 days; assay type: organism-based; conditions: in vivo, 168 h; how it was run: as §1
Mus musculus [10] = experiment: Toxicity in BALB/c mouse infected with erythrocytic stage of chloroquine-resistant Plasmodium berghei ANKA assessed as weight loss at 0.1 to 10 mg/kg/day, ip administered 3 hrs post infection for 4 days; assay type: organism-based; conditions: in vivo
[11] = Therapeutic index, ratio of LD50 for BALB/c mouse to ED50 for erythrocytic stage of chloroquine-resistant Plasmodium berghei ANKA infected in BALB/c mouse; conditions: read-out: Ratio LD50/ED50
How it was run: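 TI = LD50/ED50. LD50 was taken from BALB/c mice dosed ip at 50-1000 mg/kg and observed for 7 days. ED50 came from the P. berghei ANKA four-day suppressive test with ip dosing.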

Plasmodium berghei [12] = experiment: Antiplasmodial activity against erythrocytic stage of chloroquine-resistant Plasmodium berghei ANKA infected in BALB/c mouse assessed as mean survival time at 0.1 to 10 mg/kg/day, ip administered 1 to 3 hrs post infection qd measured on day 4 post last dose by giemsa staining-based microscopic analysis; assay type: functional, organism-based; how it was run: as §3
Plasmodium berghei [13] = experiment: Antiplasmodial activity against erythrocytic stage of chloroquine-resistant Plasmodium berghei ANKA infected in BALB/c mouse assessed as inhibition of parasitemia at 0.1 mg/kg/day, ip administered 3 hrs post infection for 4 days by Giemsa staining based microscopic assay relative to control; assay type: functional; how it was run: as §2

Compound	CC50 at 72 h [1]	IC50 (Plasmodium falciparum)	other results
Fc1cccc(Nc2ccnc3cc(Cl)ccc23)c1	> 100 µg/mL	0.098 µg/mL (≈ 0.359 µM)	–
Clc1ccc(Cl)c(Nc2ccnc3cc(Cl)ccc23)c1	> 100 µg/mL	0.056 µg/mL (≈ 0.173 µM)	–
Cc1cccc(C)c1Nc1ccnc2cc(Cl)ccc12	> 100 µg/mL	0.046 µg/mL (≈ 0.163 µM)	–
Fc1ccc(Nc2ccnc3cc(Cl)ccc23)c(Cl)c1	> 100 µg/mL	0.065 µg/mL (≈ 0.212 µM)	–
Cc1ccc(C)c(Nc2ccnc3cc(Cl)ccc23)c1	> 100 µg/mL	0.46 µg/mL (≈ 1.63 µM)	–
Fc1ccc(Nc2ccnc3cc(Cl)ccc23)cc1Cl	> 100 µg/mL	1.9 µg/mL (≈ 6.19 µM)	–
Cc1cc(F)ccc1Nc1ccnc2cc(Cl)ccc12	> 100 µg/mL	0.076 µg/mL (≈ 0.265 µM)	–
Cc1ccc(Nc2ccnc3cc(Cl)ccc23)c(C)c1	> 100 µg/mL	0.4 µg/mL (≈ 1.41 µM)	–
Fc1ccc(Nc2ccnc3cc(Cl)ccc23)cc1	> 100 µg/mL	0.029 µg/mL (≈ 0.106 µM)	LD50 at 7 days [2]: 800 mg/kg; Activity (Mus musculus [3]): Non-Toxic; ED50 (Plasmodium berghei [4]): 2.06 mg/kg; Activity (Plasmodium berghei [5]): Dose-dependent effect; inhibition in vivo at 1 mg/kg/day (Plasmodium berghei [6]): 32%; inhibition in vivo at 5 mg/kg/day (Plasmodium berghei [7]): 54.2%; inhibition in vivo at 10 mg/kg/day (Plasmodium berghei [8]): 79.1%; Activity (Mus musculus [9]): Toxic; Activity (Mus musculus [10]): Non-Toxic; selectivity ratio [11]: 388; Activity (Plasmodium berghei [12]): Active; inhibition in vivo at 0.1 mg/kg/day (Plasmodium berghei [13]): 21.6%
Cc1ccc(Nc2ccnc3cc(Cl)ccc23)cc1C	> 100 µg/mL	0.16 µg/mL (≈ 0.566 µM)	–
Clc1ccc2c(Nc3ccccc3Br)ccnc2c1	> 100 µg/mL	0.17 µg/mL (≈ 0.51 µM)	–
COc1cc(Nc2ccnc3cc(Cl)ccc23)cc(OC)c1OC	> 100 µg/mL	0.64 µg/mL (≈ 1.86 µM)	–
Cc1cccc(Nc2ccnc3cc(Cl)ccc23)c1C	> 100 µg/mL	0.036 µg/mL (≈ 0.127 µM)	–
Fc1ccc(Nc2ccnc3cc(Cl)ccc23)c(F)c1	> 100 µg/mL	0.045 µg/mL (≈ 0.155 µM)	–
COc1ccc(OC)c(Nc2ccnc3cc(Cl)ccc23)c1	> 100 µg/mL	0.022 µg/mL (≈ 0.0699 µM)	LD50 at 7 days [2]: 800 mg/kg; Activity (Mus musculus [3]): Non-Toxic; ED50 (Plasmodium berghei [4]): 2.23 mg/kg; Activity (Plasmodium berghei [5]): Dose-dependent effect; inhibition in vivo at 1 mg/kg/day (Plasmodium berghei [6]): 21.7%; inhibition in vivo at 5 mg/kg/day (Plasmodium berghei [7]): 58.1%; inhibition in vivo at 10 mg/kg/day (Plasmodium berghei [8]): 93.4%; Activity (Mus musculus [9]): Toxic; Activity (Mus musculus [10]): Non-Toxic; selectivity ratio [11]: 359; Activity (Plasmodium berghei [12]): Active; inhibition in vivo at 0.1 mg/kg/day (Plasmodium berghei [13]): 12%
CCN(CC)Cc1cc(Nc2ccnc3cc(Cl)ccc23)ccc1O [AMODIAQUINE]	–	–	ED50 (Plasmodium berghei [4]): 1.19 mg/kg; inhibition in vivo at 1 mg/kg/day (Plasmodium berghei [6]): 48.2%; inhibition in vivo at 5 mg/kg/day (Plasmodium berghei [7]): 67.1%; inhibition in vivo at 10 mg/kg/day (Plasmodium berghei [8]): 94.1%; inhibition in vivo at 0.1 mg/kg/day (Plasmodium berghei [13]): 28%
Clc1ccc(Nc2ccnc3cc(Cl)ccc23)c(Cl)c1	> 100 µg/mL	0.76 µg/mL (≈ 2.35 µM)	–
